Laboratory results published in ChEMBL document CHEMBL1129996, “1-Aryl-3,5-dihydro-4H-2,3-benzodiazepin-4-ones: novel AMPA receptor antagonists” (J Med Chem, 1997).
“And” between values parts separate entries of the source, which are not always exact repeats. Equal entries are not always repeated.

System: Mus musculus
Assay: Anticonvulsant activity against the maximal electroshock in Swiss mice after 45 minutes pretreatment at a dose range 10-150 uM/kg
Type: functional
Details: not given
Method in brief: (§1)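 Swiss mice dosed ip in 50% DMSO/50% saline 45 min before ear-clip electroshock (50 mA, 20 ms pulses, 35 Hz, 400 ms). Protection = abolition of tonic hindlimb extension. Usually 4-5 doses with 8-10 mice each; ED50 (95% confidence limits) by Litchfield-Wilcoxon.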
For `COc1cc2c(cc1OC)C(c1cccc([N+](=O)[O-])c1)=NNC(=O)C2`, the ED50 was > 150 µmol/kg.
Compound `COc1cc2c(cc1OC)C(c1ccc(Br)cc1)=NNC(=O)C2` has an ED50 of 123 µmol/kg.
In the case of `COc1cc2c(cc1OC)C(c1ccc([N+](=O)[O-])cc1)=NN(C)C(=O)C2`, the ED50 is reported as > 150 µmol/kg.

System: Mus musculus
Assay: Audiogenic seizures after pretreatment with Aniracetam in DBA / 2 mice tonic phase at a dose range of 33-300 uM/kg
Type: functional
Details: not given
Method in brief: (§2)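 DBA/2 mice pretreated with aniracetam 50 nmol icv 60 min before auditory testing, with ip 2,3-benzodiazepine; audiogenic clonic and tonic phases scored; ED50 by Litchfield-Wilcoxon.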
Compound `COc1cc2c(cc1OC)C(c1ccccc1)=NNC(=O)C2` has an ED50 of 157 µmol/kg.

Species on record: Mus musculus
Assay: Audiogenic seizures after concomitant treatment with Flumazenil (8.24 uM) in DBA / 2 mice clonic phase
Type: functional
Details: not given
Work on `COc1cc2c(cc1OC)C(c1ccccc1)=NNC(=O)C2` yielded an ED50 of 38.2 µmol/kg.

System: Mus musculus
Assay: Pentylenetetrazole-induced seizures in Swiss mice after 45 min pretreatment at a dose range 10-150 uM/kg
Type: functional
Details: not given
With `COc1cc2c(cc1OC)C(c1cccc([N+](=O)[O-])c1)=NNC(=O)C2` the ED50 was > 150 µmol/kg.
For `COc1cc2c(cc1OC)C(c1ccc(Br)cc1)=NNC(=O)C2`, the ED50 was > 150 µmol/kg.
For `COc1cc2c(cc1OC)C(c1ccc([N+](=O)[O-])cc1)=NN(C)C(=O)C2`, the ED50 was > 150 µmol/kg.

System: Mus musculus
Assay: Anticonvulsant activity against tonic phase of the audiogenic seizures in DBA / 2 mice 30 min after ip administration at a dose range 10-100 uM/kg
Type: functional
Details: 0.5 h
Method in brief: (§3)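 Groups of 10 DBA/2 mice of either sex; drug ip (0.1 mL/10 g) as fresh solution in 50% DMSO/50% saline, 30 min before auditory stimulation (12-16 kHz, 109 dB, 60 s or until tonic extension) under perspex dome after 60 s habituation. Latency and incidence of wild running, clonic and tonic phases scored; ED50 (95% confidence limits) by Litchfield-Wilcoxon.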
In the case of `COc1cc2c(cc1OC)C(c1ccccc1)=NN(C(C)=O)C(=O)C2`, the ED50 is reported as 72.1 µmol/kg and 24.4 mg/kg.
With `COc1cc2c(cc1OC)C(c1ccccc1)=NNC(=O)C2` the ED50 was 31.8 µmol/kg and 9.41 mg/kg.

System: Mus musculus
Assay: Anticonvulsant activity against the clonic seizures induced by icv injection of AMPA in DBA / 2 mice at a dose range of 10-200 uM/kg
Type: functional
Details: central
`COc1cc2c(cc1OC)C(c1ccccc1)=NNC(=O)C2` gave an ED50 of 66 µmol/kg.

System: not listed separately
Assay: Relative lipophilicity of compound
Type: physicochemical
Details: reversed-phase TLC, acetone/water 2:1
Method in brief: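 Reversed-phase TLC type lipophilicity: plates dried 105 °C 1 h, mobile phase acetone:water 2:1, 1 µL of 3 mg/mL CHCl3 solution spotted; five runs with varied positions, mean Rf converted as Rm = log[(1/Rf) - 1].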
In the case of `COc1cc2c(cc1OC)C(c1ccccc1)=NN(C(C)=O)C(=O)C2`, the Rm is reported as -0.052.
`COc1cc2c(cc1OC)C(c1cccc([N+](=O)[O-])c1)=NNC(=O)C2` showed a Rm of -0.14.
With `COc1cc2c(cc1OC)C(c1ccc(Br)cc1)=NNC(=O)C2` the Rm was 0.052.
Work on `COc1cc2c(cc1OC)C(c1ccc([N+](=O)[O-])cc1)=NN(C)C(=O)C2` yielded a Rm of 0.11.
`COc1cc2c(cc1OC)C(c1ccccc1)=NNC(=O)C2` showed a Rm of -0.012.

Species on record: Mus musculus
Assay: Audiogenic seizures after concomitant treatment with Flumazenil (8.24 uM) in DBA / 2 mice tonic phase
Type: functional
Details: not given
Compound `COc1cc2c(cc1OC)C(c1ccccc1)=NNC(=O)C2` has an ED50 of 35.8 µmol/kg.

System: Mus musculus
Assay: Anticonvulsant activity against the tonic seizures induced by icv injection of AMPA in DBA / 2 mice at a dose range of 10-200 uM/kg
Type: functional
Details: central
Work on `COc1cc2c(cc1OC)C(c1ccccc1)=NNC(=O)C2` yielded an ED50 of 42.6 µmol/kg.

Species on record: Mus musculus
Assay: Audiogenic seizures after concomitant treatment with Flumazenil (24.72 uM) in DBA / 2 mice clonic phase
Type: functional
Details: not given
`COc1cc2c(cc1OC)C(c1ccccc1)=NNC(=O)C2` gave an ED50 of 50.9 µmol/kg.

System: Mus musculus
Assay: Anticonvulsant activity against clonic phase of the audiogenic seizures in DBA / 2 mice 30 min after ip administration at a dose range 10-133 uM/kg
Type: functional
Details: 0.5 h
Method in brief: as §3
With `COc1cc2c(cc1OC)C(c1ccc(Br)cc1)=NNC(=O)C2` the ED50 was 110 µmol/kg and 41.2 mg/kg.

System: not listed separately
Assay: Therapeutic index it is the ratio between TD50 and ED50 (from the clonic phase of the audiogenic seizures)
Details: read-out: TI
Method in brief: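 Therapeutic index computed as rotarod TD50 divided by ED50 for the clonic phase of audiogenic seizures in DBA/2 mice.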
`COc1cc2c(cc1OC)C(c1ccccc1)=NN(C(C)=O)C(=O)C2` gave a therapeutic index (TD50/ED50) of 1.8.
`COc1cc2c(cc1OC)C(c1ccc(Br)cc1)=NNC(=O)C2` gave a therapeutic index (TD50/ED50) of 2.
For `COc1cc2c(cc1OC)C(c1ccccc1)=NNC(=O)C2`, the therapeutic index (TD50/ED50) was 4.2.

System: Mus musculus
Assay: Anticonvulsant activity against clonic phase of the audiogenic seizures in DBA / 2 mice 30 min after ip administration at a dose range 10-100 uM/kg
Type: functional
Details: 0.5 h
Method in brief: as §3
With `COc1cc2c(cc1OC)C(c1ccccc1)=NN(C(C)=O)C(=O)C2` the ED50 was 101 µmol/kg and 33.3 mg/kg.

System: Mus musculus
Assay: Anticonvulsant activity against tonic phase of the audiogenic seizures in DBA / 2 mice 30 min after ip administration at a dose range 10-120 uM/kg
Type: functional
Details: 0.5 h
Method in brief: as §3
In the case of `COc1cc2c(cc1OC)C(c1cccc([N+](=O)[O-])c1)=NNC(=O)C2`, the ED50 is reported as > 120 µmol/kg and > 44 mg/kg.
For `COc1cc2c(cc1OC)C(c1ccc([N+](=O)[O-])cc1)=NN(C)C(=O)C2`, the ED50 was > 120 µmol/kg and > 44 mg/kg.

System: Mus musculus
Assay: Pentylenetetrazole-induced seizures in Swiss mice after 45 min pretreatment at a dose range 10-100 uM/kg
Type: functional
Details: not given
Method in brief: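 Male Swiss mice (20-26 g), compound ip in 50% DMSO/50% saline 45 min before sc pentylenetetrazole at CD97 (85 mg/kg), then observed 30 min. Protection is absence of clonic spasms lasting at least 5 s. Typically 4-5 doses, 8-10 mice per dose. ED50 with 95% confidence limits by Litchfield and Wilcoxon.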
`COc1cc2c(cc1OC)C(c1ccccc1)=NNC(=O)C2` showed an ED50 of 68.2 µmol/kg.

System: not listed separately
Assay: Motor toxicity in 50% of mice on locomotion assessed by Rotarod test following 30 min ip administration
Type: organism-based
Details: mouse, in vivo
Method in brief: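 Male Swiss mice (20-26 g, 48-54 days), groups of 10, trained on rotarod (3 cm, 8 rpm); tested 30 min after ip dosing. Impairment = failure to stay on for 2 min; TD50 (95% confidence limits) by Litchfield-Wilcoxon.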
Compound `COc1cc2c(cc1OC)C(c1ccccc1)=NN(C(C)=O)C(=O)C2` has a TD50 at 0.5 h of 181 µmol/kg.
For `COc1cc2c(cc1OC)C(c1cccc([N+](=O)[O-])c1)=NNC(=O)C2`, the TD50 at 0.5 h was > 150 µmol/kg.
For `COc1cc2c(cc1OC)C(c1ccc(Br)cc1)=NNC(=O)C2`, the TD50 at 0.5 h was 226 µmol/kg.
In the case of `COc1cc2c(cc1OC)C(c1ccc([N+](=O)[O-])cc1)=NN(C)C(=O)C2`, the TD50 at 0.5 h is reported as > 150 µmol/kg.
`COc1cc2c(cc1OC)C(c1ccccc1)=NNC(=O)C2` gave a TD50 at 0.5 h of 142 µmol/kg.

Species on record: Mus musculus
Assay: Audiogenic seizures after concomitant treatment with Flumazenil (24.72 uM) in DBA / 2 mice tonic phase
Type: functional
Details: not given
In the case of `COc1cc2c(cc1OC)C(c1ccccc1)=NNC(=O)C2`, the ED50 is reported as 41.3 µmol/kg.

System: Mus musculus
Assay: Anticonvulsant activity against clonic phase of the audiogenic seizures in DBA / 2 mice 30 min after ip administration at a dose range 10-120 uM/kg
Type: functional
Details: 0.5 h
Method in brief: as §3
With `COc1cc2c(cc1OC)C(c1cccc([N+](=O)[O-])c1)=NNC(=O)C2` the ED50 was > 120 µmol/kg and > 44 mg/kg.
With `COc1cc2c(cc1OC)C(c1ccc([N+](=O)[O-])cc1)=NN(C)C(=O)C2` the ED50 was > 120 µmol/kg and > 44 mg/kg.

System: Mus musculus
Assay: Anticonvulsant activity against the maximal electroshock in Swiss mice after 45 minutes pretreatment at a dose range 10-100 uM/kg
Type: functional
Details: not given
Method in brief: as §1
`COc1cc2c(cc1OC)C(c1ccccc1)=NNC(=O)C2` gave an ED50 of 35.8 µmol/kg.

System: Mus musculus
Assay: Anticonvulsant activity against tonic phase of the audiogenic seizures in DBA / 2 mice 30 min after ip administration at a dose range 10-133 uM/kg
Type: functional
Details: 0.5 h
Method in brief: as §3
For `COc1cc2c(cc1OC)C(c1ccc(Br)cc1)=NNC(=O)C2`, the ED50 was 82.5 µmol/kg and 30.7 mg/kg.

System: Mus musculus
Assay: Audiogenic seizures after pretreatment with Aniracetam in DBA / 2 mice clonic phase at a dose range of 33-300 uM/kg
Type: functional
Details: not given
Method in brief: as §2
`COc1cc2c(cc1OC)C(c1ccccc1)=NNC(=O)C2` showed an ED50 of 215 µmol/kg.
